Reference: ChEMBL document CHEMBL1136784, “Synthesis and biological evaluation of 14-alkoxymorphinans. 18. N-substituted 14-phenylpropyloxymorphinan-6-ones with unanticipated agonist properties: extending the scope of common structure-activity relationships” (J Med Chem, 2003)
Several values for one entry are separate records, joined by “and”; a condition that tells them apart may be missing. Equal values may be shown once.

Assays:
Mu-type opioid receptor = Mu-type opioid receptor (Rattus norvegicus, UniProt P33535); test: In vitro binding affinity at opioid receptor mu 1 was determined in C6 rat glioma cells using [3H]DAMGO; format: cell-based
Chain of Mu-type opioid receptor (P33535 whole entry): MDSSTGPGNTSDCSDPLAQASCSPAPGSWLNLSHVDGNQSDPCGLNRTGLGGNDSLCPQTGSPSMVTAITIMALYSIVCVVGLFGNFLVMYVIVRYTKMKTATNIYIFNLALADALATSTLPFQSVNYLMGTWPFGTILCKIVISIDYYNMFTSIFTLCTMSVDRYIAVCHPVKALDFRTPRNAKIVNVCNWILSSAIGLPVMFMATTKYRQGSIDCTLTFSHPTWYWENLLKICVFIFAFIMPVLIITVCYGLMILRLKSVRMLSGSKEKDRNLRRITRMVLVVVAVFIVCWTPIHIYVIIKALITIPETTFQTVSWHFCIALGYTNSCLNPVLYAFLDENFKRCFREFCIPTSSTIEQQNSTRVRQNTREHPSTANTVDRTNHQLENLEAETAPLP

[1] = molecular target: Opioid receptors; mu and delta (Mus musculus) (UniProt P42866+P32300); test: In vivo antinociceptive activity was determined upon subcutaneous administration in the mouse paraphenylquinone writhing test; format: functional, organism-based
Chain of Opioid receptors; mu and delta (Mus musculus) (P32300 whole entry, looked up): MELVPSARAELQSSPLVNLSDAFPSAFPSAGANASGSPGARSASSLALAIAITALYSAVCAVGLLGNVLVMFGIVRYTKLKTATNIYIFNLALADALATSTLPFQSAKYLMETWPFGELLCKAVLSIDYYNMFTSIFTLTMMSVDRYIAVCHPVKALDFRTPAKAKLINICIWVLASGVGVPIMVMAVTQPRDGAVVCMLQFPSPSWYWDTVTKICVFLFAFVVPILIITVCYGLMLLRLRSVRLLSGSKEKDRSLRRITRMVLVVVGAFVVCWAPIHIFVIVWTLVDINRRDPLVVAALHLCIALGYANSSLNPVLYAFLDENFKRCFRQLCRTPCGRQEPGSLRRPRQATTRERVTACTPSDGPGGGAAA
Chain of Opioid receptors; mu and delta (Mus musculus) (P42866 whole entry, looked up): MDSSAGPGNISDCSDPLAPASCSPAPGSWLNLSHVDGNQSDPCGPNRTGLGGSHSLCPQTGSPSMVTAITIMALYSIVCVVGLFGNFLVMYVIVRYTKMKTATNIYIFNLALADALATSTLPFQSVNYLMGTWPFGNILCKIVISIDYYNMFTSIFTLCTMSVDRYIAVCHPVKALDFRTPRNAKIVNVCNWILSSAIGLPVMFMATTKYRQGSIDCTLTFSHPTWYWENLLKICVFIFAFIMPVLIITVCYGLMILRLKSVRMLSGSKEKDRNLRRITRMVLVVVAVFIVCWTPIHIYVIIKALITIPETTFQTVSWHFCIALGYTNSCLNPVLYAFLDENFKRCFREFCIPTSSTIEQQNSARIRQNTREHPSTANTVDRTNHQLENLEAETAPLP
Procedure, shortened: (§1)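 Male ICR mice weighing 20-30 g, each animal tested only once. Drugs were given subcutaneously at a minimum of 3 doses, with 6-10 mice per dose. Assay procedures followed earlier published methods and their modifications.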

[2] = Selectivity ratio was determined; parameters: reference not given here
[3] = molecular target: Kappa-type opioid receptor (Homo sapiens, UniProt P41145); test: biochemical; format: cell-based, CHO
Chain of Kappa-type opioid receptor (P41145 whole entry): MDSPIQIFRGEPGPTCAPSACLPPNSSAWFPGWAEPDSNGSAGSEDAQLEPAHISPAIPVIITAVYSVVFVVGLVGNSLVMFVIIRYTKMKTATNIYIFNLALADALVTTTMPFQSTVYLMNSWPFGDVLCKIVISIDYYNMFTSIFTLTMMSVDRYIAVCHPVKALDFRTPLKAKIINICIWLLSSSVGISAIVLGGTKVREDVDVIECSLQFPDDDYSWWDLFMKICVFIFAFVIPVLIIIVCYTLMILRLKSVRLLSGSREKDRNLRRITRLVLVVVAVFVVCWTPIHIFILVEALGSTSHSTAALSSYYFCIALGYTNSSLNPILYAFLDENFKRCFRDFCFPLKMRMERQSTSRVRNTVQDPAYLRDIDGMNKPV

[4] = In vivo antinociceptive activity was determined upon subcutaneous administration in the mouse tail-flick test; format: functional; details: sc; procedure, shortened: as §1
[5] = molecular target: Delta-type opioid receptor (Rattus norvegicus, UniProt P33533); test: In vitro binding affinity at opioid receptor delta 1 was determined in C6 rat glioma cells using [3H]Ile5,6 deltorphin II; format: cell-based
Chain of Delta-type opioid receptor (P33533 whole entry): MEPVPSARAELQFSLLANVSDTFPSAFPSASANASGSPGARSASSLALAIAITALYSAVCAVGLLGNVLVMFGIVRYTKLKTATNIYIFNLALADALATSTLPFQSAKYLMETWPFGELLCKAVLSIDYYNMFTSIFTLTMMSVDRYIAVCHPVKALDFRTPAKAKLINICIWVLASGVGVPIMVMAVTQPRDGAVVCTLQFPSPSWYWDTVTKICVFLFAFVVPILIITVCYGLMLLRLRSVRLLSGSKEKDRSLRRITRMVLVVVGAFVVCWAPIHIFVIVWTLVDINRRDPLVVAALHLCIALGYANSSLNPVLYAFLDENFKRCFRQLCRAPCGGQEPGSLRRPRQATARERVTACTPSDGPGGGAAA

O=C1CC[C@@]2(OCCCc3ccccc3)[C@H]3Cc4ccc(O)c5c4[C@@]2(CCN3CC2CCCO2)[C@H]1O5 (stereo partly specified)
Ki (Mu-type opioid receptor): 0.2 nM | ED50 [1]: 2 µg/kg | Ratio [2]: 0.4 and 0.45 | Ki [3]: 0.08 nM | ED50 [4]: 7 µg/kg | Ki [5]: 0.09 nM

COc1ccc2c3c1O[C@H]1C(=O)CC[C@@]4(OCCCc5ccccc5)[C@@H](C2)N(CCc2ccccc2)CC[C@]314
ED50 [4]: 80 µg/kg

C=CCN1CC[C@]23c4c5ccc(O)c4O[C@H]2C(=O)CC[C@@]3(OCCCc2ccccc2)[C@H]1C5
Ki [3]: 0.11 nM | ED50 [4]: 6 µg/kg | Ki [5]: 0.26 nM

COc1ccc2c3c1O[C@H]1C(=O)CC[C@@]4(OCCCc5ccccc5)[C@@H](C2)N(CC2CCCO2)CC[C@]314 (stereo partly specified)
Ki (Mu-type opioid receptor): 3.8 nM | Ki [3]: 61.4 nM | ED50 [4]: 760 µg/kg | Ki [5]: 6.2 nM

O=C1CC[C@@]2(OCCCc3ccccc3)[C@H]3Cc4ccc(O)c5c4[C@@]2(CCN3CC2CC2)[C@H]1O5
ED50 [1]: 6 µg/kg | Ki [3]: 0.41 nM | ED50 [4]: 3 µg/kg

CO[C@@]12CCC(=O)[C@]3(C)Oc4c(O)ccc5c4[C@@]31CCN(C)[C@@H]2C5
Ki (Mu-type opioid receptor): 0.023 nM | ED50 [1]: 9 µg/kg | Ki [3]: 304 nM | ED50 [4]: 30 µg/kg | Ki [5]: 40.9 nM

O=C1CC[C@@]2(OCCCc3ccccc3)[C@H]3Cc4ccc(O)c5c4[C@@]2(CCN3CC2CCC2)[C@H]1O5
Ki (Mu-type opioid receptor): 0.25 nM | Ratio [2]: 1.96 and 1.84 | Ki [3]: 0.49 nM | ED50 [4]: 8 µg/kg | Ki [5]: 0.46 nM

CCCN1CC[C@]23c4c5ccc(O)c4O[C@H]2C(=O)CC[C@@]3(OCCCc2ccccc2)[C@H]1C5
Ki (Mu-type opioid receptor): 0.09 nM | ED50 [1]: 0.9 µg/kg | Ratio [2]: 4.11 and 10.3 | Ki [3]: 0.37 nM | ED50 [4]: 2 µg/kg | Ki [5]: 0.93 nM

CN1CC[C@]23c4c5ccc(O)c4O[C@H]2[C@@H](O)C=C[C@H]3[C@H]1C5 [MORPHINE]
ED50 [1]: 400 µg/kg | ED50 [4]: 1900 µg/kg

O=C1CC[C@@]2(OCCCc3ccccc3)[C@H]3Cc4ccc(O)c5c4[C@@]2(CCN3CCc2ccccc2)[C@H]1O5
ED50 [4]: 110 µg/kg
